Results from different studies.
Target: Serine/threonine-protein kinase PLK2 (PLK2, Homo sapiens, UniProt Q9NYY3)

`C[C@H]1CCN(c2nccc(-c3cnn4ncccc34)n2)C1` has a remaining binding of 91% (binding; 1 µM).
With `Cc1c(NC(=O)c2cc(C(N)=O)nc3cc(F)ccc23)c(C(F)(F)F)nn1Cc1ccc(C(C)(C)C)cc1` the remaining binding was 100% (cell-free assay, competition with immobilised ligand; 1 µM).
For `O=C(c1ccc(Nc2ncc(Cl)c(-c3ccc(Cl)s3)n2)cc1)N1CCC(N2CCCC2)CC1`, the remaining binding was 47% (binding, competition with immobilised ligand; 1 µM).
The remaining binding of `COc1ccnn2ncc(-c3ccnc(N(C)C)n3)c12` is reported as 93% (binding; 1 µM).
`COc1cnc(Nc2cccc(S(N)(=O)=O)c2)nc1N1CCN(c2ccccc2)CC1` has a remaining binding of 94% (binding, competition with immobilised ligand; 1 µM).
With `N[C@H]1CCN(c2nccc(-c3cnn4ncccc34)n2)C1` the remaining binding was 71% (binding; 1 µM).
`O=C(NCC1CCOCC1)c1n[nH]cc1NC(=O)c1c(F)cccc1F` has a remaining binding of 96% (binding, competition with immobilised ligand; 1 µM).
The remaining binding of `CN(C)c1nccc(-c2cnn3ncccc23)n1` is reported as 100% (binding; 1 µM).
`CN(C)CC#Cc1ccc(OCCCc2sc(N3CCc4cccc(C(=O)Nc5nc6ccccc6s5)c4C3)nc2C(=O)O)c(F)c1` has a remaining binding of 94% (cell-free assay, competition with immobilised ligand; 1 µM).
The remaining binding of `O=C(NCCCN1CCOCC1)c1ccc(Nc2ncc(Cl)c(-c3ccc(Cl)s3)n2)cc1` is reported as 5.9% (binding, competition with immobilised ligand; 1 µM).
For `Cc1nc(C2CCN(C(=O)c3ccc(OC(F)(F)F)cc3N)CC2)c2ncc(N3CCN(C)CC3)cc2n1`, the remaining binding was 74% (cell-free assay, competition with immobilised ligand; 1 µM).
`COc1cnc(Nc2cccc(S(N)(=O)=O)c2)nc1N1CCN(c2ccccc2)C(=O)C1` gave a remaining binding of 80% (binding, competition with immobilised ligand; 1 µM).
`O=C(c1ccc(Nc2ncc(Cl)c(-c3cc4ccccc4s3)n2)cc1)N1CCC(N2CCCC2)CC1` has a remaining binding of 68% (binding, competition with immobilised ligand; 1 µM).
For `c1cnn2ncc(-c3ccnc(N4CCC45COC5)n3)c2c1`, the remaining binding was 87% (binding; 1 µM).
The remaining binding of `FC(F)(F)c1ccc2c(c1)nc(-c1cccnc1)n2C1CC1` is reported as 94% (cell-free assay, competition with immobilised ligand; 1 µM).
The remaining binding of `CCN1CCN(Cc2ccc(C(=O)Nc3ccc(C)c(Oc4ccc5c(c4)CC(=O)N5)c3)cc2C(F)(F)F)CC1` is reported as 66% (binding, competition with immobilised ligand; 1 µM).
`CNC(=O)Nc1ccc2c(c1)CC[C@@]21OC(=O)N(CC(=O)N(Cc2ccc(F)cc2)[C@@H](C)C(F)(F)F)C1=O` gave a remaining binding of 91% (cell-free assay, competition with immobilised ligand; 1 µM).
With `F[C@@H]1CCN(c2nccc(-c3cnn4ncccc34)n2)C1` the remaining binding was 100% (binding; 1 µM).
`CCC(=O)N[C@H]1CC[C@@H](C(=O)N(C)c2ccc(-c3nc4ccccc4o3)cc2)C1` gave a remaining binding of 96% (cell-free assay, competition with immobilised ligand; 1 µM).
`c1cncc(-c2cccc(Nc3nccc(NC4CCCCC4)n3)c2)c1` gave a remaining binding of 100% (binding, competition with immobilised ligand; 10 µM).
